Assay results published in ChEMBL document CHEMBL3525991, “Metabolic transformation of antitumor acridinone C-1305 but not C-1311 via selective cellular expression of UGT1A10 increases cytotoxic response: implications for clinical use” (Drug Metab Dispos, 2013).
Calls of active or inactive are those of the source. The calls are words filed in the database; no cut-off is given here.

Experiments:
[1] = Cytotoxicity against human KB3 cells assessed as decrease in cell viability after 72 hrs by MTT assay; assay type: functional, cell-based; details: KB3, 72 h
Outline: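 KB-3 (HeLa variant) cells, untransfected, in DMEM with 10% FBS at 37 °C, 5% CO2, seeded 2000/well. Next day, drug added at concentrations up to 10 μM, final 0.1% DMSO; vehicle controls. MTT read at 540 nm after 4 h, following DMSO solubilisation. Triplicate points, relative to vehicle. IC50 is the concentration giving 50% of control absorbance. Repeated independently.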

[2] = Cell cycle arrest in human KB3 cells overexpressing human UGT1A10 assessed as accumulation of cells with 4N DNA content at 3 uM after 24 to 72 hrs by propidium iodide staining-based FACS flow cytometric analysis; assay type: functional
Outline: (§1)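 KB-3 cells were electroporated with a UGT1A10 expression plasmid (140 V, 250 μF), co-transfected with GFP, and used 24 h later. At 80% confluence they received 8 μM or 3 μM compound, or 0.1% DMSO, for 24–72 h. Cells were fixed in ice-cold 70% ethanol, stained with PI/RNase for 30 min in the dark, and analysed by flow cytometry for DNA content; at least two experiments.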

[3] = Cytotoxicity against human KB3 cells expressing human UGT2B4 assessed as decrease in cell viability after 72 hrs by MTT assay; assay type: functional, cell-based; details: KB3, 72 h
Outline: (§2)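 KB-3 cells electroporated with 5 μg plasmid (UGT1A10-pcDNA3.1, UGT2B4-pIRES or empty pcDNA3.1), cotransfected with GFP (140 V, 250 μF). Used 24 h later at 2000/well. Next day, drug up to 10 μM in 0.1% DMSO for 72 h. MTT read at 540 nm after 4 h. Triplicates, relative to vehicle. IC50 is 50% of control absorbance.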

[4] = Cell cycle arrest in human KB3 cells assessed as distribution at M phase at 3 uM after 24 hrs by propidium iodide staining-based FACS flow cytometric analysis; assay type: functional
[5] = biological target: T1, UDP-glucuronosyltransferase 2B4 (Homo sapiens, UniProt P06133); assay: Drug metabolism in human KB3 cells overexpressing human UGT2B4 assessed as enzyme-mediated metabolites formation at 30 uM for 24 to 72 hrs by HPLC analysis; assay type: ADME, cell-based; details: kb3, 30 µM
T1 sequence (P06133 whole entry): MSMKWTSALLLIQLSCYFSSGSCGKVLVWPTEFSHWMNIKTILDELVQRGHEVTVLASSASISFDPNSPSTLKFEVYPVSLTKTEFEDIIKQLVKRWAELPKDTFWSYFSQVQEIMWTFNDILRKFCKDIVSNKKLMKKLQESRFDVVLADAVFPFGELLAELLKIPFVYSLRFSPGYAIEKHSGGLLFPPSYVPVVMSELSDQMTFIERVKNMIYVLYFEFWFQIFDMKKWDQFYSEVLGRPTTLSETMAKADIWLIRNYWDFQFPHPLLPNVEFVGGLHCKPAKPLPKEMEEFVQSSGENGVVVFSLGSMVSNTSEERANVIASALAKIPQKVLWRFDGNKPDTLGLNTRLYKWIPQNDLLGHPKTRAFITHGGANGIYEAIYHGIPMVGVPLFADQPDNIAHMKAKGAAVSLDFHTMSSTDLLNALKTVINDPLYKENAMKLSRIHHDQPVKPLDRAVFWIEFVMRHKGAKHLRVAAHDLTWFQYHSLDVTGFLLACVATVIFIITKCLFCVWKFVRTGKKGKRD
Outline: (§3)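 Untransfected KB-3, or cells electroporated 24 h earlier with UGT1A10 or UGT2B4 plasmid, grown to 80% confluence and treated with 30 μM drug for 24, 48 or 72 h. Cells plus medium collected, washed, sonicated in ice-cold 60% methanol. Reverse-phase HPLC at 1 ml/min in 50 mM ammonium formate pH 3.2, with a 15–80% methanol gradient over 25 min, then to 100%. Positive-ion ESI-MS.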

[6] = Cytotoxicity against human KB3 cells expressing pcDNA3.1 assessed as decrease in cell viability after 72 hrs by MTT assay; assay type: functional, cell-based; details: KB3, 72 h; outline: as §2
[7] = Cell cycle arrest in human KB3 cells overexpressing human UGT1A10 assessed as distribution at subG1 DNA content at 3 uM after 24 hrs by propidium iodide staining-based FACS flow cytometric analysis (reference value: 3.4%); assay type: functional; details: in the assay text read “72 hrs” for “24 hrs”; outline: as §1
[8] = Cell cycle arrest in human KB3 cells assessed as distribution at S phase at 3 uM after 24 hrs by propidium iodide staining-based FACS flow cytometric analysis; assay type: functional
[9] = Cell cycle arrest in human KB3 cells assessed as distribution at G2 phase at 3 uM after 24 hrs by propidium iodide staining-based FACS flow cytometric analysis; assay type: functional
[10] = Cell cycle arrest in human KB3 cells assessed as distribution at subG1 DNA content at 3 uM after 72 hrs by propidium iodide staining-based FACS flow cytometric analysis (reference value: 3.4%)
[11] = Drug metabolism in human KB3 cells assessed as retention time at 30 uM for 24 to 72 hrs by HPLC analysis; assay type: ADME, cell-based; details: kb3, 30 µM; outline: as §3
[12] = biological target: T2, UDP-glucuronosyltransferase 1A10 (Homo sapiens, UniProt Q9HAW8); assay: Drug metabolism in human KB3 cells overexpressing human UGT1A10 assessed as enzyme-mediated metabolites formation at 30 uM for 24 to 72 hrs by HPLC analysis and electrospray ionization-mass spectrometry; assay type: ADME, cell-based; details: kb3, 30 µM; outline: as §3
T2 sequence (Q9HAW8 whole entry): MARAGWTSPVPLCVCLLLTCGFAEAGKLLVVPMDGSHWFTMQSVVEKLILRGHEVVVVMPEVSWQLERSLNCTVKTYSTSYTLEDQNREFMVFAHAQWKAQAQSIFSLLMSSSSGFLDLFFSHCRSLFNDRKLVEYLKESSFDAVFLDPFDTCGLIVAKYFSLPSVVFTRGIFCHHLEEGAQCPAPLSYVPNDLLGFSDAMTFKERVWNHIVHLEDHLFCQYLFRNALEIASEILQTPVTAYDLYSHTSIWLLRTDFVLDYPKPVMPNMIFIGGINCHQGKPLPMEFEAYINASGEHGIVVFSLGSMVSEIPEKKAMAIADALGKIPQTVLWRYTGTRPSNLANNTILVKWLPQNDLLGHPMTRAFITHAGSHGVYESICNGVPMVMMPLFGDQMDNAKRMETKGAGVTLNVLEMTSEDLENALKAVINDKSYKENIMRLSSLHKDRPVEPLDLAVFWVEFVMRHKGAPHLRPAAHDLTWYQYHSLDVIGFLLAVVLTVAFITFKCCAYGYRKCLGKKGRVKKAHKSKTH

[13] = Cytotoxicity against human KB3 cells expressing human UGT1A10 assessed as decrease in cell viability after 72 hrs by MTT assay; assay type: functional, cell-based; details: KB3, 72 h; outline: as §2
[14] = biological target: T2, UDP-glucuronosyltransferase 1A10; assay: Drug metabolism in human KB3 cells overexpressing human UGT1A10 assessed as enzyme-mediated metabolites formation at 30 uM for 24 to 72 hrs by HPLC analysis; assay type: ADME, cell-based; details: kb3, 30 µM; outline: as §3
[15] = Cell cycle arrest in human KB3 cells assessed as distribution at G2/M phase at 8 uM after 24 hrs by propidium iodide staining-based FACS flow cytometric analysis; assay type: functional
[16] = Cell cycle arrest in human KB3 cells assessed as distribution at M phase at 8 uM after 48 to 72 hrs by propidium iodide staining-based FACS flow cytometric analysis; assay type: functional
[17] = Cell cycle arrest in human KB3 cells assessed as reduction of cells at G1 phase at 8 uM after 24 hrs by propidium iodide staining-based FACS flow cytometric analysis; assay type: functional
[18] = Cell cycle arrest in human KB3 cells assessed as distribution at S phase at 8 uM after 24 hrs by propidium iodide staining-based FACS flow cytometric analysis; assay type: functional
[19] = Cell cycle arrest in human KB3 cells assessed as distribution at G2 phase at 8 uM after 48 to 72 hrs by propidium iodide staining-based FACS flow cytometric analysis; assay type: functional
[20] = Cell cycle arrest in human KB3 cells overexpressing human UGT1A10 assessed as accumulation of cells with 4N DNA content at 8 uM after 24 to 72 hrs by propidium iodide staining-based FACS flow cytometric analysis; assay type: functional; outline: as §1
[21] = Cell cycle arrest in human KB3 cells assessed as distribution at subG1 DNA content at 8 uM after 72 hrs by propidium iodide staining-based FACS flow cytometric analysis (reference value: 3.4%); assay type: functional
[22] = Cell cycle arrest in human KB3 cells overexpressing human UGT1A10 assessed as distribution at subG1 DNA content at 8 uM after 24 hrs by propidium iodide staining-based FACS flow cytometric analysis (reference value: 3.4%); assay type: functional; details: in the assay text read “72 hrs” for “24 hrs”; outline: as §1

SMILES | IC50 [1] | IC50 [3] | Drug metabolism [5] | IC50 [6] | Retention_time [11] | Drug metabolism [12] | IC50 [13] | Drug metabolism [14] | further results
CCN(CC)CCNc1ccc2ncn3c4ccc(O)cc4c(=O)c1c23.Cl | 106 nM | 113 nM | metabolite_not_detected | 102 nM | 15 min | metabolite_detected | 131 nM | metabolite_detected | Activity [2]: Active; Activity [4]: Active; Activity [7]: 22.4%; Activity [8]: Active; Activity [9]: Active; Activity [10]: 16.9%
CN(C)CCCNc1ccc2nnn3c4ccc(O)cc4c(=O)c1c23.Cl | 263 nM | 261 nM | metabolite_not_detected | 260 nM | 18 min | metabolite_detected | 180 nM | metabolite_detected | Activity [15]: Active; Activity [16]: Active; Activity [17]: Active; Activity [18]: Active; Activity [19]: Active; Activity [20]: Active; Activity [21]: 18.7%; Activity [22]: 37.2%
